Assay results from ChEMBL document CHEMBL1121464, “14-(Arylhydroxyamino)codeinones and derivatives as analgetics and antagonists” (1980).
Values joined by “and” are separate entries in the source; they are usually repeats but may differ in a detail not shown here. Equal values may be shown once. Active and inactive are the calls of the source.

Key:
Mus musculus [1] = experiment: Tested for analgesic activity using writhing test in mice at 20 mg/kg upon subcutaneous administration; type: functional; conditions: sc
Mus musculus [2] = experiment: Tested for antagonistic activity using Straub tail test in mice at 20 mg/kg upon subcutaneous administration; type: functional; conditions: sc
Mus musculus [3] = species on record: Mus musculus; experiment: Maximum percent analgesia using tail flick test in mice; type: functional
Procedure, shortened: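 Young male Swiss mice (ca. 35 g) restrained in cylinders, with the tail exposed to 54 °C water. Reaction time (shorter of a pair) taken pre-dose and every 15 min to 2 h. Naive non-responders under 2.2 s excluded; 5 s cutoff. Dosed ip at 20 mg/kg in propylene glycol or water, 9–11 mice per group. […] Analgesia defined as PRT >2.6 s; the value is the peak percentage of analgesic mice at any time point.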

Mus musculus [4] = experiment: Tested for antagonistic activity using Straub tail test in mice at 20 mg/kg upon subcutaneous administration; Inactive; type: functional, organism-based; set-up: dose 20 mg/kg
Mus musculus [5] = experiment: Tested for analgesic activity using writhing test in mice at 20 mg/kg upon subcutaneous administration; Inactive; type: functional, organism-based; set-up: dose 20 mg/kg

Compound | ED50 (Mus musculus [1]) [mg/kg] | ED50 (Mus musculus [2]) [mg/kg] | Analgesia (Mus musculus [3]) | ED50 (Mus musculus [4]) | ED50 (Mus musculus [5])
COc1ccc2c3c1OC1C(=O)C=CC4(NO)C(C2)N(C)CCC314 (centres undefined) | 5 | > 20 | 10% and 20% |  | 
COc1ccc2c3c1OC1C(=O)C=CC4(N(O)c5ccccc5)C(C2)N(CC2CC2)CCC314 (centres undefined) | > 40 | ~7 | 32% |  | 
CN1CC[C@]23c4c5ccc(O)c4O[C@H]2[C@@H](O)C=C[C@H]3[C@H]1C5 [MORPHINE] | 0.26 |  | 80% | inactive | 
COc1ccc2c3c1OC1C(=O)CCC4(Nc5ccc(F)cc5)C(C2)N(C)CCC314 (centres undefined) | 0.76 | > 40 | 10% |  | 
COc1ccc2c3c1OC1C(=O)CCC4(Nc5ccccc5)C(C2)N(C)CCC314 (centres undefined) | 1.04 | > 40 | 10% |  | 
COc1ccc2c(c1O)C13CCN(CC4CC4)C(C2)C12C=CC(=O)C3ON2c1ccccc1 (centres undefined) | > 40 | > 40 | 20% |  | 
COc1ccc2c(c1O)C13CCN(C)C(C2)C12C=CC(=O)C3ON2c1ccccc1 (centres undefined) | 1.87 | > 40 | 50% |  | 
COc1ccc2c(c1O)C13CCN(CC4CC4)C(C2)C12C=CC(=O)C3ON2c1ccc(F)cc1 (centres undefined) | ~31 | > 40 | 20% |  | 
COc1ccc2c3c1OC1C(=O)C=CC4(N(O)c5ccc(F)cc5)C(C2)N(CC2CC2)CCC314 (centres undefined) | ~40 | 12 | 32% |  | 
COc1ccc2c3c1OC1C(=O)C=CC4(N(O)c5ccc(F)cc5)C(C2)N(C)CCC314 (centres undefined) | 0.71 | > 40 | 30% |  | 
COc1ccc2c(c1O)C13CCN(C)C(C2)C12C=CC(=O)C3ON2c1ccc(F)cc1 (centres undefined) | 2.53 | > 40 | 90% |  | 
C=CCN1CC[C@]23c4c5ccc(O)c4O[C@H]2C(=O)CC[C@@]3(O)[C@H]1C5 [NALOXONE] |  |  | 32% |  | inactive
COc1ccc2c3c1OC1C(=O)CCC4(Nc5ccccc5)C(C2)N(CC2CC2)CCC314 (centres undefined) | ~40 | ~10.5 | 10% |  | 
COc1ccc2c3c1OC1C(=O)CCC4(Nc5ccc(F)cc5)C(C2)N(CC2CC2)CCC314 (centres undefined) | ~25 | ~5 | 32% |  | 
COc1ccc2c3c1OC1C(=O)C=CC4(N(O)c5ccccc5)C(C2)N(C)CCC314 (centres undefined) | 1.45 | > 20 | 20% |  | 
